Experiments:
HpMTAN [1] = biological target: T1, HpMTAN (Helicobacter pylori, UniProt Q9ZMY2); type: biochemical
T1 sequence (Q9ZMY2 1-230): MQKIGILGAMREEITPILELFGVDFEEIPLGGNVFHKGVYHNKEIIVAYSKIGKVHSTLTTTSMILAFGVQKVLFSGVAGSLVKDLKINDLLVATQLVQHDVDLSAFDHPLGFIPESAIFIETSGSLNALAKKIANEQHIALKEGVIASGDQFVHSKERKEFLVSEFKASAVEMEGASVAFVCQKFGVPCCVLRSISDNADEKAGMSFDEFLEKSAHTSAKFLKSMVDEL

[2] = biological target: human adenosine deaminase (HsADA); conditions: cited from earlier work
HpAFLDA = HpAFLDA (Helicobacter pylori, UniProt Q9ZMG8); test: HpAFLDA inhibition assay; type: biochemical, H. pylori strain J99
H. pylori J99 = test: Inhibition of H. pylori growth in liquid culture; type: cell-based, Helicobacter pylori
H. pylori = test: Metabolite supplementation of the growth medium, effect on H. pylori cell growth; type: cell-based, Helicobacter pylori
[3] = system: Sav2595, Acel0264, Dr0824, Nis0429; conditions: four enzymes, 30 °C; cited from earlier work
HpMTAN [4] = biological target: T1, HpMTAN; test: AFL and FL hydrolysis by HpMTAN; type: biochemical
HpAFLDA (jhp0252) = biological target: T2, HpAFLDA (jhp0252) (Helicobacter pylori, UniProt Q9ZMG8); test: Enzymatic assay for HpAFLDA deaminase activity; type: biochemical, H. pylori strain J99; conditions: for fold difference of kcat/Km between AFL and adenosine: HpAFLDA, AFL greater than adenosine
T2 sequence (Q9ZMG8 1-409): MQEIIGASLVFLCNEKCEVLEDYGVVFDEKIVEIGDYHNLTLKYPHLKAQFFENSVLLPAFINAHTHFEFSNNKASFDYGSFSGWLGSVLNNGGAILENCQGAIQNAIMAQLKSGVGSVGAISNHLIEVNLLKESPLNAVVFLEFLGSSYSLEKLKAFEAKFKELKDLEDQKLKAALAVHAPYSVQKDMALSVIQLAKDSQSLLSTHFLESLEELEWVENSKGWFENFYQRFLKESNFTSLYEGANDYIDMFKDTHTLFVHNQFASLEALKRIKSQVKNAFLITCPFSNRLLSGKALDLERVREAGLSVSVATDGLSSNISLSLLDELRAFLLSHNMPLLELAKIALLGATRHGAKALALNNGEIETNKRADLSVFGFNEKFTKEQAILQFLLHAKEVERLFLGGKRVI

H. pylori cells [5] = test: Metabolism of AFL and FL by live H. pylori cell mixtures; type: cell-based, Helicobacter pylori; conditions: ~10^8 cells in PBS pH 7.0
Outline: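 Live cells were taken from overnight cultures and washed twice with PBS. Incubations were started by adding 25 μM AFL or FL to ~10^8 cells in PBS (pH 7.0). Metabolites were extracted with ice-cold acetonitrile/methanol/water (40:40:20) containing 0.1 M formic acid and a deuterated SAM internal standard. Extracts were dried, redissolved in water, and quantified by reversed-phase LC-MS/MS (ESI−, MRM).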

H. pylori cells [6] = type: cell-based, Helicobacter pylori
[7] = substrate: Nc1ncnc2c1ncn2[C@@H]1O[C@H](CCC(=O)c2cccc(C(=O)O)c2)[C@@H](O)[C@H]1O; test: AFL and FL hydrolysis by HpMTAN; type: biochemical, Helicobacter pylori; conditions: other: hydrolysis by HpMTAN, 50 mM HEPES pH 7.0
[8] = substrate: Nc1ncnc2c1ncn2[C@@H]1O[C@H](CO)[C@@H](O)[C@H]1O; test: Enzymatic assay for HpAFLDA deaminase activity; type: biochemical, H. pylori strain J99; conditions: other: deamination by HpAFLDA, 50 mM HEPES pH 7.0, 25 °C
[9] = substrate: C[C@H]1O[C@@H](n2cnc3c(N)ncnc32)[C@H](O)[C@@H]1O; test: Enzymatic assay for HpAFLDA deaminase activity; type: biochemical, H. pylori strain J99; conditions: other: deamination by HpAFLDA, 50 mM HEPES pH 7.0, 25 °C
[10] = substrate: Nc1ncnc2c1ncn2[C@@H]1O[C@H](CCC(=O)c2cccc(C(=O)O)c2)[C@@H](O)[C@H]1O; test: Enzymatic assay for HpAFLDA deaminase activity; type: biochemical, H. pylori strain J99; conditions: other: deamination by HpAFLDA, 50 mM HEPES pH 7.0, 25 °C
[11] = deamination by HpAFLDA, 50 mM HEPES pH 7.0, 25 °C

5′-methylthioadenosine [MTA]
catalytic efficiency of MTA hydrolysis relative to AFL hydrolysis (HpMTAN [1]): > 100 fold

OC[C@H]1O[C@@H](n2cnc3c2N=CNC[C@H]3O)[C@H](O)[C@@H]1O [(8R)-CF, Coformycin, reference compound]
Ki values [2]: submicromolar | Ki (HpAFLDA): > 10 µM

CSC[C@H]1O[C@@H](n2cnc3c2N=CNC[C@H]3O)C[C@@H]1O [(8R)-MT-2′d-CF, 5′-methylthio-2′-deoxycoformycin]
inhibition of HpAFLDA activity (HpAFLDA; even at 10 μM): did not inhibit

CSC[C@H]1O[C@@H](n2cnc3c2N=CNC[C@H]3O)[C@H](O)[C@@H]1O [(8R)-MTCF, 5′-methylthiocoformycin]
type of inhibition of HpAFLDA (HpAFLDA; second phase of inhibition after reaction for 30 min): slow-onset inhibitor | IC50 (H. pylori J99; read-out: IC50, H. pylori growth, liquid medium, 72 h, microaerophilic, 37 °C): 14 ± 1 µM

O[C@@H]1CNC=Nc2c1ncn2[C@H]1C[C@H](O)[C@@H](CSc2ccccc2)O1 [(8R)-PhT-2′d-CF, 5′-phenylthio-2′-deoxycoformycin]
inhibition of HpAFLDA (in words) (HpAFLDA): showed some inhibition

CCCSC[C@H]1O[C@@H](n2cnc3c2N=CNC[C@H]3O)C[C@@H]1O [(8R)-PrT-2′d-CF, 5′-propylthio-2′-deoxycoformycin]
inhibition of HpAFLDA (in words) (HpAFLDA): showed some inhibition

Nc1ncnc2c1ncn2[C@@H]1O[C@H](CCC(=O)c2cccc(C(=O)O)c2)[C@@H](O)[C@H]1O [AFL, 6-Amino-6-deoxyfutalosine]
effect of supplementation on cell growth (H. pylori; 200 μM AFL in the growth medium, BTDIA used to stress MK biosynthesis): did not cause a significant impact on cell growth | catalytic efficiencies for AFL deamination [3]: 4.8 × 10^6 to 7.9 × 10^5 M^−1 s^−1 | hydrolysis by HpMTAN (in words) (HpMTAN [4]): capable of catalyzing only AFL hydrolysis | fold difference of kcat/Km between AFL and adenosine (HpAFLDA (jhp0252)): 26 fold | kcat (HpAFLDA (jhp0252); [11]): 0.62 s⁻¹ | conversion of the added metabolite by live H. pylori cells (H. pylori cells [5]; 25 μM AFL): readily converted AFL to FL and adenine

CCCCSC[C@H]1CN(Cc2c[nH]c3c(N)ncnc23)C[C@@H]1O [BTDIA, BuT-DADMe-ImmA]
menaquinone-6 concentrations in lipid extracts (H. pylori cells [6]; BTDIA at 14 nM, p < 0.005): decreased significantly | cellular DHFL concentrations (H. pylori cells [6]; BTDIA at its half-maximal inhibitory concentration (14 nM)): Significant decreases

O=C(O)c1cccc(C(=O)CC[C@H]2O[C@@H](n3cnc4c(=O)[nH]cnc43)[C@H](O)[C@@H]2O)c1 [FL, futalosine]
effect of supplementation on cell growth (H. pylori; FL 1 to 200 μM): did not affect cell growth | hydrolysis by HpMTAN (in words) (HpMTAN [4]): not FL hydrolysis | kcat (HpMTAN [4]; hydrolysis by HpMTAN, 50 mM HEPES pH 7.0): <1e-05 s⁻¹ | reversal of MTCF growth inhibition by supplementation (H. pylori J99; 50 μM FL with 6-100 μM MTCF, 96 h): partially reversed the growth inhibition | change of the FL concentration in live H. pylori cells (H. pylori cells [5]; 25 μM FL): no significant changes | hypoxanthine formation in live H. pylori cells (H. pylori cells [5]; 25 μM FL): no hypoxanthine was formed

Nc1ncnc2c1ncn2[C@@H]1O[C@H](CSCC[C@H](N)C(=O)O)[C@@H](O)[C@H]1O [SAH, S-adenosylhomocysteine]
Km (HpAFLDA (jhp0252); [11]): 220 ± 50 µM | kcat (HpAFLDA (jhp0252); [11]): 0.12 ± 0.02 s⁻¹

Nc1ncnc2c1ncn2[C@@H]1O[C@H](CO)[C@@H](O)[C@H]1O [adenosine]
fold difference of kcat/Km between AFL and adenosine (HpAFLDA (jhp0252)): 26 fold

B1: HpMTAN (Helicobacter pylori J99) (protein)
chain: T1 sequence (Q9ZMY2 1-230)
Km [7]: 1.6 ± 0.3 µM | kcat [7]: 0.022 ± 0.02 s⁻¹ | kcat/Km [7]: 14000 M⁻¹ s⁻¹

B2: HpAFLDA (jhp0252) (Helicobacter pylori J99) (protein)
chain: T2 sequence (Q9ZMG8 1-409)
Km [8]: 170 ± 40 µM | kcat [8]: 0.44 ± 0.06 s⁻¹ | kcat/Km [8]: 2600 M⁻¹ s⁻¹ | kcat [9]: 1.6 ± 0.3 s⁻¹ | kcat/Km [9]: 12000 M⁻¹ s⁻¹ | Km [10]: 9 ± 1 µM | kcat [10]: 0.62 ± 0.03 s⁻¹ | kcat/Km [10]: 68000 M⁻¹ s⁻¹
